Data: ChEMBL document CHEMBL4002555, “Bioactive Pentacyclic Triterpenoids from the Leaves of Cleistocalyx operculatus” (J Nat Prod, 2016)

What was measured:
HepG2 = assay: Cytotoxicity against human HepG2 cells after 72 hrs by MTT assay; type: functional, cell-based; conditions: HepG2, 72 h
Outline: (§1)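 MTT growth-inhibition assay in human HepG2 hepatocellular, NCI-N87 gastric and MCF-7 breast carcinoma lines, with a doxorubicin positive control. IC50 values are means ± SD from three individual experiments; >10.0 μM was taken as noncytotoxic.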

NCI-N87 = assay: Cytotoxicity against human NCI-N87 cells after 72 hrs by MTT assay; type: functional, cell-based; conditions: NCI-N87, 72 h; outline: as §1
MCF7 = assay: Cytotoxicity against human MCF7 cells after 72 hrs by MTT assay; type: functional, cell-based; conditions: MCF7, 72 h; outline: as §1
[1] = Cytotoxicity against mouse RAW264.7 cells assessed as growth inhibition at 50 uM after 72 hrs by MTT assay relative to control; type: cell-based; conditions: read-out: GI
RAW264.7 [2] = assay: Anti-inflammatory activity in mouse RAW264.7 cells assessed as inhibition of LPS-induced IL-6 production at 50 uM pretreated for 1 hr followed by LPS stimulation measured after 24 hrs by ELISA relative to control; type: functional
Outline: (§2)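 LPS-stimulated RAW 264.7 macrophages, with IL-6 and TNF-α production read separately. Test concentrations were 0.4, 2, 10 and 50 μM, and dexamethasone was the reference drug. Results are given as percent inhibition of cytokine production.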

RAW264.7 [3] = assay: Anti-inflammatory activity in mouse RAW264.7 cells assessed as inhibition of LPS-induced IL-6 production at 10 uM pretreated for 1 hr followed by LPS stimulation measured after 24 hrs by ELISA relative to control; type: functional; outline: as §2
RAW264.7 [4] = assay: Anti-inflammatory activity in mouse RAW264.7 cells assessed as inhibition of LPS-induced IL-6 production at 2 uM pretreated for 1 hr followed by LPS stimulation measured after 24 hrs by ELISA relative to control; type: functional; outline: as §2
RAW264.7 [5] = assay: Anti-inflammatory activity in mouse RAW264.7 cells assessed as inhibition of LPS-induced IL-6 production at 0.4 uM pretreated for 1 hr followed by LPS stimulation measured after 24 hrs by ELISA relative to control; type: functional; outline: as §2
RAW264.7 [6] = assay: Anti-inflammatory activity in mouse RAW264.7 cells assessed as inhibition of LPS-induced TNF-alpha production at 50 uM pretreated for 1 hr followed by LPS stimulation measured after 24 hrs by ELISA relative to control; type: functional; outline: as §2
RAW264.7 [7] = assay: Anti-inflammatory activity in mouse RAW264.7 cells assessed as inhibition of LPS-induced TNF-alpha production at 10 uM pretreated for 1 hr followed by LPS stimulation measured after 24 hrs by ELISA relative to control; type: functional; outline: as §2
RAW264.7 [8] = assay: Anti-inflammatory activity in mouse RAW264.7 cells assessed as inhibition of LPS-induced TNF-alpha production at 2 uM pretreated for 1 hr followed by LPS stimulation measured after 24 hrs by ELISA relative to control; type: functional; outline: as §2
RAW264.7 [9] = assay: Anti-inflammatory activity in mouse RAW264.7 cells assessed as inhibition of LPS-induced TNF-alpha production at 0.4 uM pretreated for 1 hr followed by LPS stimulation measured after 24 hrs by ELISA relative to control; type: functional; outline: as §2
[10] = Cytotoxicity against mouse RAW264.7 cells assessed as growth inhibition at 2 uM after 72 hrs by MTT assay relative to control; type: cell-based; conditions: read-out: GI

Structure (SMILES)	IC50 (HepG2)	IC50 (NCI-N87)	IC50 (MCF7)	inhibition at 72 h, 50 µM [1]	inhibition at 50 µM (RAW264.7 [2])	inhibition at 10 µM (RAW264.7 [3])	inhibition at 2 µM (RAW264.7 [4])	inhibition at 0.4 µM (RAW264.7 [5])	inhibition at 50 µM (RAW264.7 [6])	inhibition at 10 µM (RAW264.7 [7])	inhibition at 2 µM (RAW264.7 [8])	inhibition at 0.4 µM (RAW264.7 [9])	inhibition at 72 h, 2 µM [10]
CC1(C)CC[C@@]23CC[C@]4(C)[C@@](OC2=O)([C@@H]3C1)[C@H]1O[C@H]1[C@@H]1[C@@]2(C)C[C@@H](O)[C@H](O)[C@@](C)(CO)[C@@H]2CC[C@]14C	> 10 µM	> 10 µM	> 10 µM	< 5%	< 50%	< 50%	< 50%	< 50%	< 50%	< 50%	< 50%	< 50%	–
COC(=O)[C@]12CC=C(C)[C@@H](C)[C@@H]1[C@H]1CC[C@@H]3[C@@]4(C)CC[C@H](O)C(C)(C)[C@@H]4CC[C@@]3(C)[C@]1(C(=O)O)CC2	3.2 µM	6.5 µM	4.9 µM	–	–	–	51%	38.4%	–	–	42.9%	39.1%	< 5%
CO[C@@H]1C=C2[C@@H]3CC(C)(C)CC[C@]3(C(=O)O)CC[C@@]2(C)[C@]2(C)CC[C@@H]3[C@](C)(C[C@@H](O)[C@H](O)[C@@]3(C)CO)[C@@H]12	> 10 µM	> 10 µM	> 10 µM	< 5%	68.8%	64.8%	42.3%	–	52.8%	54.1%	22%	–	–
C=C1CC[C@]2(C(=O)O)CC[C@]3(C)C(=CC(=O)[C@@H]4[C@@]5(C)C[C@@H](O)[C@H](O)[C@@](C)(CO)[C@@H]5CC[C@]43C)[C@@H]2[C@H]1C	> 10 µM	> 10 µM	> 10 µM	< 5%	< 50%	< 50%	< 50%	< 50%	< 50%	< 50%	< 50%	< 50%	–
C=C1CC[C@]2(C(=O)O)CC[C@]3(C)C(=C[C@@H](OC)[C@@H]4[C@@]5(C)C[C@@H](O)[C@H](O)[C@@](C)(CO)[C@@H]5CC[C@]43C)[C@@H]2[C@H]1C	> 10 µM	> 10 µM	> 10 µM	< 5%	< 50%	< 50%	< 50%	< 50%	< 50%	< 50%	< 50%	< 50%	–
CC1(C)CC[C@]2(C(=O)O)CC[C@]3(C)C(=CC(=O)[C@@H]4[C@@]5(C)C[C@@H](O)[C@H](O)[C@@](C)(CO)[C@@H]5CC[C@]43C)[C@@H]2C1	> 10 µM	> 10 µM	> 10 µM	< 5%	63%	35.2%	33.8%	–	18.8%	< 10%	< 10%	–	–
